KCNQ1 act – potentiators or activators of KCNQ1 channel, primary screen, cell-based, thallium flux, high-throughput. Potassium voltage-gated channel subfamily KQT member 1 (Homo sapiens), P51787. CHO-K1 KCNQ1, thallium flux FluxOR fluorescence; stronger effect = higher value. B-score at 10 µM. 310,000 tested, 0.35% active;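 active = fluorescence ratio B-score, a plate-corrected score, at least three library SD, with initial intensity B-score within 5 SD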
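assay system = CHO-K1 cells stably expressing KCNQ1 | medium = assay buffer, equal DMSO in all wells | timing = 37 °C overnight plating, 90-min dark dye load, 20-min compound pretreatment | measured by = kinetic FluxOR thallium fluorescence, 10-s 1-Hz baseline, 110-s post-stimulus read | measure = fluorescence change relative to baseline, converted to B score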
Kir21 block – inhibitors of mouse Kir2.1 inward-rectifier potassium channel; B-score at 10 µM; 310,000 tested, 0.85% active; Inward rectifier potassium channel 2 (Mus musculus), P35561; HEK293-Kir2.1, FluxOR thallium flux fluorescence; stronger effect = lower value;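 active = fluorescence ratio B-score at or below minus 3 SD of library scores, with starting-brightness B-score within 2 SD, cut at about -4.2 in these data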;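 note: channel flux triggered by added potassium and thallium sulfate stimulus; B-score of peak minus minimum fluorescence over baseline after thallium stimulus; more negative B-score means stronger Kir2.1 block with less thallium influx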
KCNK9 inh – KCNK9 potassium channel inhibitors, primary screen, HEK293 cells, thallium flux; Potassium channel subfamily K member 9 (Homo sapiens), Q9NPC2; FluxOR thallium flux fluorescence; stronger effect = lower value; B-score at 10 µM; 310,000 tested, 1.2% active; AID 488922, 2010;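 active = ratio B-score over 3 SD below the library mean, with starting fluorescence within 5 SD of its mean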;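 note: negative B-score means less thallium flux so channel inhibition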
Target sequence (Q9NPC2 whole entry, looked up): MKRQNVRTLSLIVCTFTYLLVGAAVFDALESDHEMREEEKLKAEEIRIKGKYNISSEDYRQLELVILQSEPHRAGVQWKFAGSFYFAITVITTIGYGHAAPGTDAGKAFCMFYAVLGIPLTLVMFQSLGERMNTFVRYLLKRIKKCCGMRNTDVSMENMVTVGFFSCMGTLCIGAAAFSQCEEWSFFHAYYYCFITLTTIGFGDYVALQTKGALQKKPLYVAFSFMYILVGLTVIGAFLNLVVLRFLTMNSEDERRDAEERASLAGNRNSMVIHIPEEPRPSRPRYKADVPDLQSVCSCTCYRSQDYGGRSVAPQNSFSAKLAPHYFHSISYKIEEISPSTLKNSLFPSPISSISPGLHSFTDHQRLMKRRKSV
KCNQ1 inh – inhibitors of human KCNQ1 channel, primary screen, cell-based, thallium flux, high-throughput | Potassium voltage-gated channel subfamily KQT member 1 (Homo sapiens), P51787 | CHO-K1 KCNQ1, FluxOR thallium flux fluorescence; stronger effect = higher value | B-score at 10 µM | 310,000 tested, 1.3% active | AID 2642, 2010;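 active = compounds whose thallium flux B-score, printed positive for inhibition, exceeds three library SD while starting fluorescence stays within three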;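 note: channel opened by potassium depolarization with thallium stimulus after 20 min compound exposure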
KCNK3 block – human KCNK3 channel inhibitors, primary screen, CHO cells, FluxOR thallium flux, B-score; Potassium channel subfamily K member 3 (Homo sapiens), O14649; 340,000 tested, 0.84% active; FluxOR fluorescence; stronger effect = lower value; B-score at 10 µM; AID 602410, 2012;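 active = B-score under library mean minus 4 SD, starting fluorescence ratio at most library mean plus 5 SD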;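 note: more negative B-score means stronger inhibition of thallium flux through KCNK3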
hERG protect – hERG rescue from dofetilide block, primary screen, cell-based, CHO-hERG, FluxOR thallium flux, dofetilide IC70 | Voltage-gated inwardly rectifying potassium channel KCNH2 (Homo sapiens), Q12809 | dofetilide IC70 present | activation (rescue from dofetilide block), less the hit threshold, % at 10 µM | 310,000 tested, 0.51% active;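 active = activation above the mean of controls blocked by dofetilide plus 5 SD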;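 note: thallium influx through hERG after potassium depolarization seen as dye fluorescence rise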
KCNK9 inh conf – KCNK9 potassium channel inhibitors, confirmation, HEK293 cells, thallium flux, duplicate. shares compounds with KCNK9 inh. FluxOR thallium flux fluorescence. inhibition, % at 10 µM. 4,900 tested, 43% active. AID 492992, 2010;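 active = thallium signal inhibited by more than 5 SD of the compound-free buffer control wells, on both duplicate plates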;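 note: 0% = assay buffer control wells without compound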
Kir2-1 spec – mouse Kir2.1 channel inhibition, confirmation, selectivity assay for KCNK9 modulator project, cell-based, HEK293, thallium flux; Kir2.1 cells, FluxOR thallium flux fluorescence; inhibition, % at 10 µM; 4,900 tested, 4% active; AID 492993, 2010; shares compounds with KCNK9 inh;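 active = thallium signal drop more than 5 SD beyond the mean of the no-compound control wells, seen in both duplicate plates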;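 note: signal is fluorescence rise after thallium addition divided by baseline fluorescence; plate controls were assay buffer only for no effect and full block by chlorpromazine control for full effect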
KCNK9 uninduced – thallium flux in non-induced HEK293 cells, confirmation, counter-screen for KCNK9 inhibitor project, cell-based, second counter screen, non-induced KCNK9-HEK293; 4,900 tested, 40% active; inhibition, % at 10 µM; shares compounds with KCNK9 inh; FluxOR thallium flux;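 active = thallium signal drop beyond 5 SD of the untreated control mean, on both duplicate plates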;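 note: plate controls were buffer only IC0 wells for no effect and SID17386958 at its maximal inhibitory level for full effect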
* hit, by the source's call; i = inactive; nt = no result given. Sampled rows, rich in hits. Any-hit rate of the full collection: about 3.7%.

SMILES | KCNQ1 act | Kir21 block | KCNK9 inh | KCNQ1 inh | KCNK3 block | hERG protect | KCNK9 inh conf | Kir2-1 spec | KCNK9 uninduced
COC(=O)c1ccccc1NC(=O)CN(C)Cc1ccccc1 | i | -1.6 | -9.9* | i | i | -7 | 39%* | i | 38%*
CCOc1ccccc1NC(=O)n1ncc2c(C)cccc21 | i | -2.2 | -13* | i | i | -12 | i | i | 40%*
CCOc1cc(/C=N/NC(=O)CN2CCCCC2)ccc1OCc1ccccc1 | i | -2 | i | i | i | -10 | nt | nt | nt
O=C(/C=C/c1ccc(Cl)cc1Cl)c1nc2ccccc2[nH]1 | i | 0.85 | i | i | i | -13 | nt | nt | nt
Cc1c(C(=O)N2CCN(CCc3ccccn3)CC2)oc2ccc(Cl)cc12 | i | 1.1 | i | i | i | -9 | nt | nt | nt
O=C(CNC(=O)COc1ccccc1)NCc1cccnc1 | i | 0.48 | i | i | i | -3 | nt | nt | nt
Cc1ccc(N=C(NOCc2ccc(Cl)cc2Cl)c2nonc2N)c(C)c1 | i | 0.26 | -16* | i | i | -3 | 77%* | i | 46%*
C=CCSC1=C(C#N)C(c2ccccc2)CC(=O)N1 (stereo not given) | i | -1.9 | i | i | i | -4 | nt | nt | nt
Cc1cc(N/N=C/c2ccc(Cl)cc2Cl)nc(NCc2ccccc2)n1 | i | 3 | i | i | i | -12 | i | i | i
CC1SCC(NC(=O)c2ccc(Cl)cc2)CS1 (stereo not given) | i | -0.12 | -14* | i | i | -9 | i | i | 24%*
O=C(CSc1ccc2ccccc2n1)N1CCC(c2noc3ccc(F)cc23)CC1 | i | -0.66 | -9* | i | i | -9 | i | i | i
Cc1cc(C)cc(C(=O)NCC(=O)OCC(=O)NC2CC2)c1 | nt | nt | nt | nt | i | nt | nt | nt | nt
CN(Cc1ccc(F)cc1)Cc1nc(CCc2ccccc2)no1 | i | 1.3 | i | i | i | -13 | i | i | i
COc1cc(NC(=S)Nc2ccc(N(C)C(C)=O)cc2)cc(OC)c1 | i | 1.8 | i | i | i | 0 | nt | nt | nt
CC1=NN(c2ccccc2)C(=O)/C1=C\C=C1\N(C)c2ccccc2C1(C)C | i | 0.49 | -9.1* | i | i | -11 | i | i | i
Cc1ccc2sc(N(CCN(C)C)C(=O)c3ccc4ccccc4c3)nc2c1C | i | 0.72 | i | i | i | -12 | i | i | i
CN(C)CCNC(=S)NC1CCCCC1 | i | -1.4 | i | i | i | -10 | nt | nt | nt
Cc1ccc(SCc2ccc(C(=O)N3CCCC3)cc2)cc1 | i | -1.7 | i | i | i | 5.7* | i | i | i
Cc1cc(OC(=O)c2cccc(Br)c2)c([N+](=O)[O-])c(=O)[nH]1 | i | 0.5 | i | i | i | -7 | nt | nt | nt
Cc1cc(C)nc(NC(=O)c2cc(-c3ccc4c(c3)OCO4)nc3ccccc23)c1 | i | 2.1 | i | i | i | -25 | i | i | i
O=C(Cn1cc(S(=O)(=O)Cc2ccc([N+](=O)[O-])cc2)c2ccccc21)N1CCOCC1 | i | -0.42 | i | i | i | -6 | nt | nt | nt
O=C(NCCc1ccc(F)cc1)c1cc2ccccc2oc1=O | i | 0 | i | i | i | -5 | nt | nt | nt
CCc1ccc(OCCCCN(C)Cc2ccccc2)cc1 | i | -6.1* | i | i | i | -9 | i | i | i
COc1ccc(CN2CCN(Cc3ccccc3C(F)(F)F)CC2)c(OC)c1 | i | -2.7 | i | i | i | -11 | i | i | i
COc1ccc([C@H]2C(C(=O)O)=C[C@@H](C(C)(C)C)N2S(=O)(=O)c2ccc(C)cc2)cc1OC | nt | nt | nt | nt | i | nt | nt | nt | nt
SMILES | KCNQ1 act | Kir21 block | KCNK9 inh | KCNQ1 inh | KCNK3 block | hERG protect | KCNK9 inh conf | Kir2-1 spec | KCNK9 uninduced
CC(=O)N(c1ccccc1C)C1CCCC1 | i | 0.25 | i | i | i | -1 | nt | nt | nt
CN1CCN(S(=O)(=O)c2cccc(C(=O)N(C)CC(=O)Nc3ccc(Cl)c(Cl)c3)c2)CC1 | nt | nt | nt | nt | i | nt | nt | nt | nt
FC(F)(F)c1ccc(CSc2nccn2-c2ccccc2)cc1 | i | -4.6* | i | i | i | -15 | i | i | i
Fc1ccc(C2=NN(c3ccccc3)C(c3ccco3)C2)cc1 (stereo not given) | i | -0.83 | i | i | i | -28 | nt | nt | nt
COC(=O)c1c(NC(=O)CN2C(=O)C(=O)N(CC(C)C)C2=O)sc(C)c1C | i | 2 | i | i | i | -8 | nt | nt | nt
O=C(N/N=C/c1cn(-c2ccccc2)nc1-c1cc2ccccc2o1)c1ccncc1 | i | 0 | i | i | i | -7 | nt | nt | nt
O=C(NCC1COc2ccccc2O1)c1cccc(S(=O)(=O)N2CCN(c3ccccc3)CC2)c1 (stereo not given) | nt | nt | nt | nt | i | nt | nt | nt | nt
COc1ccc(CCC2(C)NC(=O)N(C(C)C(=O)Nc3ccccc3F)C2=O)cc1 (stereo not given) | nt | nt | nt | nt | i | nt | nt | nt | nt
Cc1cc(SCC(=O)N(C)C2CCCCC2)nc2ccccc12 | nt | nt | nt | nt | i | nt | nt | nt | nt
COc1ccccc1NC(=O)c1ccc(-c2ccc(Br)cc2)o1 | i | 1.8 | -11* | i | i | -2 | 33%* | i | 30%*

Screens deposited in PubChem BioAssay by Johns Hopkins Ion Channel Center.
